High-throughput results from PubChem.
Cneo AK release: causes C. neoformans cell lysis. AID 651654. 360,000 tested, 0.2% active. adenylate kinase release luminescence, 4 h; normalised: neutral wells 0, clomiphene wells 100. lysis activity, % at 15 µM;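 active means mean lysis activity across replicates of at least 80%, whatever share of replicates individually reach that level; inactive means mean lysis activity below 80%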
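Assay system: Cryptococcus neoformans yeast cells / Dosing: single-point compound dose / Timing: 4 h at 37 °C static, read 1 h later / Measured by: luminescence of released adenylate kinase using an AK detection reagent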
PAX8 inh HTS: lowers PAX8-driven luciferase in RMG-I cells; RMG-I TPO-luciferase reporter, SteadyGlo, 24 h; inhibition, % at 12.6 µM; 360,000 tested, 1.2% active;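 active means mean replicate inhibition at least 60% with every replicate also reaching 60%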;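 further: luciferase light reporting Pax8 driven TPO promoter activity; plate controls were median of neutral control wells for no effect and mitoxantrone controls for full effect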
CDK5 p35 inh: inhibitors of human CDK5/p35 kinase; Q00535+Q15078; Recombinant CDK5/p35, ADP-Glo luminescence, 60 min; inhibition, % at 10 µM; 330,000 tested, 0.01% active; AID 488839;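 active means highest replicate inhibition of at least 50% and at least 75% of replicates reaching 50%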;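 further: plate controls were DMSO neutral control for no effect and GW8510 at 10 µM for full effect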
HIV Env fusion: blocks HIV Env-driven cell-cell fusion. HeLa-JRFL Env/CEM21 cell fusion, luciferase. inhibition, % at 12.3 µM. 360,000 tested, 1.1% active;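 active means mean replicate inhibition score of at least 50 and every replicate individually at or above 50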;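 further: 0% = plate neutral controls and 100% = maraviroc near 300 nM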
GSIS activator: GLuc luminescence reporter in INS-1E cells, primary screen for activators of glucose-dependent secretion of insulin. INS-1E GLuc reporter insulin secretion, 2-3 h. activation, % at 16.6 µM. 370,000 tested, 0.61% active. AID 743287;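 active means lowest replicate activation of at least 40%, so every replicate reaches that level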;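 further: 0% = median of neutral control wells and 100% = median of IBMX positive control wells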
dFosB act: mouse delta FosB homodimer activation. activation, % at 25 µM. 340,000 tested, 0.99% active. purified delta FosB, TAMRA-CDK5 oligo fluorescence polarization; percent of positive-control signal above neutral wells. P13346;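 active means mean activation above about 17%, with every replicate also reaching it, limit read from the data, passing the limit was not always enough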
Target sequence (P13346 whole entry, looked up): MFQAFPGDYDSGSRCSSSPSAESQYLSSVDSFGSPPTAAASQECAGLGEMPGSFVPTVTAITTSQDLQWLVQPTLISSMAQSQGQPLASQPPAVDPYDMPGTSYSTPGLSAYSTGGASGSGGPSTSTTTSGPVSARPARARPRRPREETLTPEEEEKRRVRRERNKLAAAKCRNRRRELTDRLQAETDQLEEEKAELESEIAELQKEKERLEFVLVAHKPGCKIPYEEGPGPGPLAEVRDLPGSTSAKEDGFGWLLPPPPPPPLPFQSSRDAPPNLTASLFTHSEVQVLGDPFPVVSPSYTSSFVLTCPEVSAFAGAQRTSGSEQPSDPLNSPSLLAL
* = called active by the depositor; . = no result shown; [ ] = remark or other dose. A selection: hits, their analogues and other compounds. The true share with any hit is near 2.9%.

SMILES	Cneo AK release	PAX8 inh HTS	CDK5 p35 inh	HIV Env fusion	GSIS activator	dFosB act
Oc1ccc(N=Nc2ccccc2C(F)(F)F)c2cccnc12	-0.3	92.1*	3.1	-9.8	6.9	-6.4
Clc1ccc(-c2nc(-c3ccccn3)no2)cc1Cl	-11.1	.	-1.0	.	.	-7.4
OCC1OC(n2cnc3c(NCc4ccccc4O)ncnc32)C(O)C1O (stereo not given)	.	109.1*	-2.0	38.7	-20.4	-2.1
COc1cccc(C#Cc2ccc([C@H]3[C@H]4CN(C(=O)C5CC5)CC(=O)N4[C@H]3CO)cc2)c1	.	35.8	.	.	-9.6	.
Cc1cc(C)c2c(=O)n3c(nc2c1)C(Cc1ccc(O)cc1)NC(=O)c1cc2ccccc2cc1-3 (stereo not given)	3.8	71.8*	.	-124.1	-18.6	.
O=C(CSc1nnc(CNc2ccc(F)cc2)o1)N1CCN(C(=O)c2ccco2)CC1	0.7	.	-0.7	.	.	5.9
CC(C)C[C@@H](COCc1cccc(Cl)c1)N1CCN(C(=O)c2ccc(C(F)(F)F)cc2)CCC1=O	.	10.4	.	56.8*	-9.8	.
Cc1noc(C)c1S(=O)(=O)Nc1ccc2c(c1)CC(=O)N([C@@H](C)CO)C[C@@H](C)[C@H](CN(C)S(=O)(=O)c1ccc(F)cc1)O2	-6.0	8.8	.	11.9[16.7 µM]	25.3	.
COc1cccc(C#Cc2ccc3c(c2)O[C@H](CN(C)C(C)=O)[C@@H](C)CN([C@H](C)CO)S3(=O)=O)c1	-9.8	.	.	-3.4[16.7 µM]	4.0	.
O=C(C[C@@H]1C[C@H]2c3cc(NC(=O)Nc4ccccc4F)ccc3O[C@H]2[C@H](CO)O1)NCc1ccc(Oc2ccccc2)cc1	1.7	74.6*	.	-17.8[16.7 µM]	-16.6	.
CN(C)CC(=O)Nc1ccc2c(c1)[C@@H]1C[C@@H](CC(=O)NCCN3CCCCC3)O[C@H](CO)[C@@H]1O2	3.8	-18.3	.	-7.6[16.7 µM]	2.8	.
CC(=O)Nc1ccccc1C(=O)C(=O)Nc1ccc(C)c(F)c1	.	68.9*	1.9	.	4.8	1.3
COc1ccc(S(=O)(=O)N2CCCC2CNC(=O)C(=O)Nc2ccc(C)cc2)cc1 (stereo not given)	0.3	7.5	0.0	-1.4	-14.5	-9.6
CCC(=O)Nc1ccc(C(=O)Cn2ncc(Cl)c(Cl)c2=O)cc1	1.4	77.8*	0.1	-43.3	4.6	-10.1
C[C@@H]1CN([C@@H](C)CO)C(=O)Cc2cc(NC(=O)Cc3cn(C)c4ccccc34)ccc2O[C@H]1CN(C)Cc1ccc(C(F)(F)F)cc1	3.2	71.0*	.	9.4[16.7 µM]	3.1	.
CC(=O)N(C)C[C@H]1Oc2cc(C#Cc3ccc(F)cc3)ccc2S(=O)(=O)N([C@H](C)CO)C[C@@H]1C	110.2*	-16.8	.	.	-15.2	.
COc1nc(Nc2ccccc2)nc(OC)n1	-2.8	-10.2	-4.1	21.9	41.3*	2.3
COc1ccccc1C(=O)Nc1ccc2c(c1)OC[C@@H](C)N(C(C)=O)C[C@@H](C)[C@H](OC)CN(C)C2=O	2.2	5.3	.	7.7[16.7 µM]	-0.4	.
O=C1N(c2ccccc2)C[C@@H]2C[C@@H](c3cc4ccccc4o3)N3CCC[C@@]123	.	97.7*	5.8	76.0*	-4.3	-1.8
CC(C)c1ccc(OCCCN2CCC(C(O)(c3ccccc3)c3ccccc3)CC2)cc1	.	52.9	.	78.8*	.	.
COc1ccc(NC2c3ccccc3C(=O)N2Cc2ccco2)cc1OC (stereo not given)	0.7	.	1.8	.	.	-5.8
CNC[C@@H]1Oc2c(NC(=O)Nc3ccccc3)cccc2C(=O)N([C@@H](C)CO)C[C@H]1C	1.5	0.7	1.0	-15.9	-10.8	-4.3
CCCNC(=O)Nc1ccc2c(c1)C(=O)N(C)[C@@H]1CC[C@@H](CC(=O)NCc3ccccc3)O[C@H]1CO2	-3.4	14.8	.	.	-9.2	.
Cc1ccc(-c2ccc(CN3C(CC(C)C)C(=O)N(Cc4cn(CC5CCCCC5)nn4)CCS3(=O)=O)cc2)cc1 (stereo not given)	0.2	32.1	.	6.5	-1.7	.
CN(C(=O)c1cccc(NC(=O)Cc2cccc(NC(=O)C3CCCN(C(=O)C4CCCC4)C3)c2)c1)C1CCC1 (stereo not given)	0.8	6.2	-0.3	14.5	0.7	-7.6
SMILES	Cneo AK release	PAX8 inh HTS	CDK5 p35 inh	HIV Env fusion	GSIS activator	dFosB act
O=C(C[C@@H]1C=C[C@@H](NC(=O)Nc2ccc(C(F)(F)F)cc2)[C@@H](CO)O1)NCc1cc(F)cc(F)c1	1.0	20.2	.	14.8[16.7 µM]	6.5	.
CN1C(=O)c2cc(NC(=O)NC3CCCC3)ccc2OC[C@@H]2O[C@@H](CC(=O)NCC3CC3)CC[C@@H]21	-0.6	-21.1	.	17.2[16.7 µM]	-0.8	.
OCC1CCCN(C(=S)Nc2ccc(OC(F)F)cc2)C1 (stereo not given)	-1.8	135.6*	0.7	.	.	0.3
CC(=O)Nc1ccc(S(=O)(=O)Nc2cccc3cccnc23)cc1	0.1	4.5	1.0	-12.6	18.2	-15.4
Cc1noc(C)c1S(=O)(=O)N(C)C[C@H]1Oc2ccc(NC(=O)CCC(F)(F)F)cc2CC(=O)N([C@H](C)CO)C[C@H]1C	5.5	.	.	16.5[16.7 µM]	0.5	.
CCN(CC)CCN(C(=O)c1ccc2c(c1)OCCO2)c1nc2c(Cl)cccc2s1	0.1	-15.1	-1.6	8.2	-28.1	-6.5
CC[C@@H](C)[C@H](C(CC(=O)N1CCCC1[C@@H](OC)[C@H](C)C(=O)N[C@H](Cc1ccccc1)c1nccs1)OC)N(C)C(=O)[C@H](NC(=O)[C@@H](C(C)C)N(C)C)C(C)C (stereo not given in full)	.	81.6*	-0.1	-93.2	-9.2	-9.5
COCC(=O)Nc1ccc2c(c1)[C@@H]1C[C@@H](CC(=O)OC)O[C@H](CO)[C@@H]1O2	1.0	-7.6	.	.	-1.3	.
CN(C)CC(=O)N1CCCCN2[C@@H](CO)[C@H](c3ccc(/C=C/c4ccccc4)cc3)[C@@H]2C1	5.2	67.1*	.	.	11.5	.
CN(c1ccccc1)c1nc(N)c(C#N)c(CC#N)c1C#N	-1.8	-2.2	0.9	1.5	66.2*	-8.4
O=C1C(=Cc2ccccc2O)SC(=S)N1CCCN1CCOCC1	-2.3	25.8	.	85.4*	-4.3	.
O=C(C[C@@H]1CC[C@H]2[C@@H](COC[C@@H](O)CN2Cc2cccc(F)c2)O1)NCC1CCCCC1	-2.6	107.4*	.	.	-22.7	.
C[C@@H]1CCCCO[C@H](CN(C)C(=O)NC2CCCCC2)[C@@H](C)CN([C@H](C)CO)C(=O)c2cc(NC(=O)Nc3ccc(C(F)(F)F)cc3)ccc2O1	-2.8	-1.7	.	9.4[16.7 µM]	6.4	.
C[C@@H]1CN([C@H](C)CO)C(=O)c2cccc(NC(=O)c3ccncc3)c2O[C@H]1CN(C)Cc1ccc(Cl)c(Cl)c1	-0.3	60.7*	.	74.9*[16.7 µM]	-28.0	.
O=C(Nc1ccc2nc3n(c(=O)c2c1)CCCCC3)c1cc([N+](=O)[O-])ccc1F	-0.5	90.4*	-1.4	-3.1	8.6	-9.7
COc1ccc2cc(C3CC=C(CO)CN3S(=O)(=O)c3ccccc3[N+](=O)[O-])n(C(=O)OC(C)(C)C)c2c1 (stereo not given)	.	18.0	.	64.9*	-26.2	.
COCCN(C(=O)COC(=O)/C=C/c1ccccc1Cl)c1c(N)n(Cc2ccccc2)c(=O)[nH]c1=O	8.4	14.1	-2.5	-78.3	17.4	-4.2
CCNC(=O)C[C@H]1CC[C@@H]2[C@H](COc3ccc(NC(=O)Cc4cccs4)cc3C(=O)N2C)O1	-2.1	12.0	.	-5.1[16.7 µM]	1.2	.
